According to ChEMBL document CHEMBL4011654, “Mitochondria-Targeted Lupane Triterpenoid Derivatives and Their Selective Apoptosis-Inducing Anticancer Mechanisms” (J Med Chem, 2017):
The source made the active and inactive calls. No cut-off for these calls is given here.

Key:
[1] = system: K562; test: Induction of ROS generation in human K562 cells at 0.5 uM after 48 hrs by DCFH-DA probe based flow cytometric analysis relative to control; assay type: functional
Method in brief: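 K562 seeded at 4 × 10^5 cells/well, 12 h, then treated 48 h. Washed cells loaded with DCFH-DA in FBS-free medium at 37 °C for 30 min, rinsed, read by flow cytometry. ROSup was the positive control; mean ± SD, n = 3.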

[2] = system: K562; test: Induction of mitochondrial membrane depolarization in human K562 cells assessed as cell with intact mitochondrial membrane potential at 1 uM after 48 hrs by JC-1 staining based flow cytometric analysis (reference value: 97.63 to 97.67%); assay type: functional
Method in brief: (§1)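 K562 seeded at 4 × 10^5 cells/well, after 12 h treated 48 h. Cells washed in ice-cold PBS, loaded with JC-1 ([…]) at 37 °C for 15 min, rinsed, and analysed by flow cytometry (% cells with red aggregates) and fluorescence microscopy (red aggregates vs green monomers).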

[3] = system: L02; test: Cytotoxicity against human HL-7702 cells assessed as cell growth inhibition after 48 hrs by MTT assay; assay type: cell-based; details: L02, 48 h
Method in brief: (§2)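 Adherent cells seeded at 5000/well, left 16−24 h, then exposed 48 h at 37 °C, 5% CO2 in RPMI with 10% FBS. Medium refreshed, MTT added for 4 h at 37 °C, medium removed, formazan dissolved in DMSO, OD570 read. IC50 taken as concentration inhibiting growth by 50%; triplicate.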

[4] = system: K562; test: Induction of apoptosis in human K562 cells assessed as necrotic cells at 0.4 uM after 48 hrs by Annexin V-FITC/propidium iodide-staining based flow cytometric analysis (reference value: 0.13 to 0.27%); assay type: functional
Method in brief: (§3)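 K562 seeded at 4 × 10^5 cells/well, 12 h, then exposed 48 h. Cells washed in ice-cold PBS, suspended in binding buffer, stained with annexin V-FITC and PI for 15 min at room temperature in the dark, and read by flow cytometry within 1 h. Cells counted as early/late apoptotic as % of total; n = 3.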

[5] = system: K562; test: Decrease in mitochondrial membrane potential in human K562 cells at 1 to 2 uM after 48 hrs by JC-1 staining based fluorescence microscopic analysis; assay type: functional, cell-based; method in brief: as §1
[6] = system: K562; test: Induction of apoptosis in human K562 cells assessed as increase in cytosolic cytochrome c level up to 4 uM after 48 hrs by Western blot analysis; assay type: functional, cell-based
Method in brief: (§4)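 K562 treated 48 h, then lysed on ice for 30 min; cytosolic and mitochondrial fractions isolated by kit where needed, protein measured by BCA. 60 μg/lane run on SDS-PAGE, transferred to PVDF, blocked in 5% milk/TBST for 4 h. Probed for cytochrome c, caspase-9, caspase-3 (total/cleaved), PARP; alkaline phosphatase secondary.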

[7] = system: K562; test: Induction of apoptosis in human K562 cells assessed as early apoptotic cells at 0.4 uM after 48 hrs by Annexin V-FITC/propidium iodide-staining based flow cytometric analysis (reference value: 0.92 to 1.45%); assay type: functional; method in brief: as §3
[8] = system: K562; test: Induction of mitochondrial membrane depolarization in human K562 cells assessed as cells with intact mitochondrial membrane potential at 2 uM after 48 hrs by JC-1 staining based flow cytometric analysis (reference value: 97.63 to 97.67%); assay type: functional; method in brief: as §1
[9] = system: K562; test: Induction of apoptosis in human K562 cells assessed as viable cells at 0.4 uM after 48 hrs by Annexin V-FITC/propidium iodide-staining based flow cytometric analysis (reference value: 95.75 to 96.56%); assay type: functional; details: K562, 48 h, read-out: Activity; method in brief: as §3
[10] = system: K562; test: Antitumor activity against CM-Dil-labeled human K562 cells xenografted in wild-type zebrafish embryos assessed as tumor growth inhibition at 1 to 10 ug/ml measured after 48 hrs by confocal microscopic analysis; assay type: functional, cell-based
Method in brief: (§5)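 K562 cells labelled with CM-Dil, suspended in FBS-free medium at (1 × 107)/mL and microinjected into wild-type zebrafish embryos kept at 28 °C in embryonic medium. After 4 h, embryos with the same injection spot were pooled at 15−20 per well and exposed to compound; Taxol served as positive control. At 48 h, confocal imaging gave fluorescent area (migration) and fluorescence intensity (cell number); n = 15.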

[11] = system: K562; test: Induction of mitochondrial membrane depolarization in human K562 cells assessed as cells with mitochondrial membrane potential loss at 2 uM after 48 hrs by JC-1 staining based flow cytometric analysis (reference value: 1.89 to 2.23%); assay type: functional
[12] = system: K562; test: Induction of mitochondrial membrane depolarization in human K562 cells assessed as cells with intact mitochondrial membrane potential at 4 uM after 48 hrs by JC-1 staining based flow cytometric analysis (reference value: 97.63 to 97.67%); assay type: functional
[13] = system: K562; test: Antitumor activity against CM-Dil-labeled human K562 cells xenografted in wild-type zebrafish embryos assessed as reduction in cell migration at 1 to 2 ug/ml measured after 48 hrs by confocal microscopic analysis; assay type: functional, cell-based; method in brief: as §5
[14] = system: K562; test: Induction of apoptosis in human K562 cells assessed as decrease in cytochrome c level in mitochondria up to 4 uM after 48 hrs by Western blot analysis; assay type: functional, cell-based; method in brief: as §4
[15] = system: K562; test: Induction of mitochondrial membrane depolarization in human K562 cells assessed as cells with mitochondrial membrane potential loss at 1 uM after 48 hrs by JC-1 staining based flow cytometric analysis (reference value: 1.89 to 2.23%); assay type: functional
[16] = system: K562; test: Induction of mitochondrial membrane depolarization in human K562 cells assessed as cells with mitochondrial membrane potential loss at 4 uM after 48 hrs by JC-1 staining based flow cytometric analysis (reference value: 1.89 to 2.23%); assay type: functional
[17] = system: K562; test: Induction of apoptosis in human K562 cells after 48 hrs by Annexin V-FITC/propidium iodide-staining based flow cytometric analysis; assay type: functional, cell-based; method in brief: as §3
[18] = system: ECa-109 cell line; test: Cytotoxicity against human ECA109 cells assessed as cell growth inhibition after 48 hrs by MTT assay; assay type: functional, cell-based; details: ECa-109, 48 h; method in brief: as §2
[19] = system: K562; test: Induction of apoptosis in human K562 cells assessed as late apoptotic cells at 1.2 uM after 48 hrs by Annexin V-FITC/propidium iodide-staining based flow cytometric analysis (reference value: 2.25 to 2.67%); assay type: functional; method in brief: as §3
[20] = system: K562; test: Induction of apoptosis in human K562 cells assessed as late apoptotic cells at 0.8 uM after 48 hrs by Annexin V-FITC/propidium iodide-staining based flow cytometric analysis (reference value: 2.25 to 2.67%); assay type: functional; method in brief: as §3
[21] = system: HL-60; test: Cytotoxicity against human HL60 cells assessed as cell growth inhibition after 48 hrs by MTT assay; assay type: functional, cell-based; details: HL-60, 48 h
Method in brief: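 Suspension cells seeded at 5000/well (HL-60 in IMDM, K562 in RPMI, both with 10% FBS) and treated. MTT then added for 4 h at 37 °C; plates centrifuged at 3000 rpm for 30 min, medium removed, DMSO added, OD570 read. IC50 taken as concentration giving 50% growth inhibition; triplicate.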

[22] = system: HepG2; test: Cytotoxicity against human HepG2 cells assessed as cell growth inhibition after 48 hrs by MTT assay; assay type: functional, cell-based; details: HepG2, 48 h; method in brief: as §2

Work on C=C(C)[C@@H]1CC[C@]2(COC(=O)CCCC[P+](c3ccccc3)(c3ccccc3)c3ccccc3)CC[C@]3(C)[C@H](CC[C@@H]4[C@@]5(C)CC[C@H](O)C(C)(C)[C@@H]5CC[C@]43C)[C@@H]12.[Br-] yielded an Activity [1] of 50%, an Activity [2] of 93.08% and an IC50 [3] of 6620 nM. For the same molecule, the Activity [4] was 0.53%, the Activity [5] was “Active” and the Activity [6] was “Active”. The Activity [7] was 6.68%, the Activity [8] was 82.54% and the viability at 0.4 µM [9] was 88.1%. For the same molecule, the TGI [10] was “Active”, the Activity [11] was 17.08% and the Activity [12] was 38.18%. For the same molecule, the Activity [13] was “Active”, the Activity [14] was “Active” and the Activity [15] was 6.47%. The Activity [16] was 61.4%, the Activity [17] was “Dose-dependent effect” and the IC50 [18] was 780 nM. The Activity [19] was 38.25%, the Activity [20] was 20.57% and the IC50 [21] was 600 nM. The IC50 [22] was 1090 nM.
